Compound activity (PubChem)
GRK2 inh: human GRK2 inhibition via aptamer displacement | bead flow cytometry, FAM-aptamer displacement from GRK2 | inhibition of aptamer binding, % at 10 µM | 330,000 compounds, 0.59% hits | AID 488847;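 active = inhibition of aptamer binding above 40%, roughly 3 SD of noise, on plates passing a quality check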;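 note: median bead fluorescence of bound FAM aptamer so fluorescent compounds give negative values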
Target sequence (P25098 whole entry, looked up): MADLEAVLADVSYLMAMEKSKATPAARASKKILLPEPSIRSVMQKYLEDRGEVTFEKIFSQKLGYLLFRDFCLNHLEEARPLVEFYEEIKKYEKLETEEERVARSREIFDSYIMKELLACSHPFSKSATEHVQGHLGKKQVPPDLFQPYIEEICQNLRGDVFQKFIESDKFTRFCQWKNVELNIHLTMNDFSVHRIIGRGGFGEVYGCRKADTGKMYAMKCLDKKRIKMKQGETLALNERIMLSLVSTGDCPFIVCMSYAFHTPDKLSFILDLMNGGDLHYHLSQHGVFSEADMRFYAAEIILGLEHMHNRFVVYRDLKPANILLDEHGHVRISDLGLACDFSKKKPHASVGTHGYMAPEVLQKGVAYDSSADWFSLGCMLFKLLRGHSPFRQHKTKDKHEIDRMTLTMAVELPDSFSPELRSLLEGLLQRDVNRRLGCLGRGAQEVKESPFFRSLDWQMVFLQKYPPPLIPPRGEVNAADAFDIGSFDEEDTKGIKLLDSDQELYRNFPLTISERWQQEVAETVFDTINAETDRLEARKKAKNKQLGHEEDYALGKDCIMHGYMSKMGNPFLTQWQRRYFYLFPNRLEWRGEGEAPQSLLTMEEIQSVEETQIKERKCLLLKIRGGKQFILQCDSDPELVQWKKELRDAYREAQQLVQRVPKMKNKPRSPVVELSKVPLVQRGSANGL
SR-BI HDL uptake: blocks mouse SR-BI lipid uptake from DiI-HDL; Q61009; ldlA[mSR-BI] CHO cells, DiI-HDL uptake fluorescence, 3 h; inhibition, % at 12.5 µM; 320,000 compounds, 0.96% hits; AID 488896;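 active = mean replicate inhibition of at least 70% and a set share of replicates each scoring 70 or more; inconclusive = meets just one of the two criteria; inactive = fails both criteria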
Rin1-Abl PPI inh: inhibitors of human Rin1-Abl protein interaction; TR-FRET Rin1/Abl binding, biochemical; P00519+Q13671; 360,000 compounds, 0.4% hits; inhibition, % at 7.35 µM; in the data active = inhibition above about 5%, passing the limit was not always enough
SR-BI DiI-HDL act: activators of SR-BI mediated HDL lipid uptake; CHO ldlA[mSR-BI] cells, DiI-HDL uptake fluorescence, 3 h; 100 = double the neutral-control signal; activation, % at 12.5 µM; 320,000 compounds, 0.096% hits;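 active = mean replicate activation of at least 60% and every replicate at or above 60%; inconclusive = mean or all-replicate condition met, but not both; inactive = mean below 60% and not all replicates reaching 60%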
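system = CHO ldlA[mSR-BI] cells, LDL receptor-null, SR-BI overexpressing | medium = Ham's F12 with 0.5% BSA, HEPES 25 mM, pH 7.4 | probe or stimulus = DiI-HDL 10 µg/mL | compound dosing = single-point compound dose | incubation = compound exposure 3 h, 37 °C | technique = DiI fluorescence, bottom read | read-out = cell-associated DiI fluorescence as measure of HDL uptake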
GRK2 CP1: human GRK2 inhibition confirmation, cherry pick 1; shares compounds with GRK2 inh; aptamer displacement, % at 10 µM; 2,000 compounds, 4% hits; bead-bound GRK2, FAM-aptamer displacement, flow cytometry;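 active = aptamer displacement above 40%, near three times the noise of non-fluorescent compounds, on plates passing quality checks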;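 note: negative values mostly reflect intrinsic compound fluorescence rather than true enhancement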
FAM quench CP1: quenches fluorescent RNA aptamer, GRK2 hit artifact; shares compounds with GRK2 inh; Carboxyfluorescein RNA aptamer on beads, flow cytometry quenching; hits give low values; fluorescence response (% of DMSO), % at 10 µM; 2,000 tested, under 10 active;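 active = compounds that quench the bead-bound fluorescent RNA probe, cutting fluorescence to under half of the solvent control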;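 note: counterscreen run without GRK2 so only probe quenching by compound is measured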
GRK2 confirm 2: human GRK2 inhibition confirmation, cherry pick 2; shares compounds with GRK2 inh; inhibition of aptamer binding, % at 10 µM; bead-bound GRK2, FAM-aptamer displacement, flow cytometry; 360 tested, under 10 active;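 active = inhibition of aptamer binding above 40%, about triple the noise seen with nonglowing compounds, on plates passing quality control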;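 note: negative values mostly come from compounds that fluoresce themselves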
FAM quench SP: counter-screen for GRK2 binding hits: quenchers of fluorescent RNA aptamer | AID 588494 | carboxyfluorescein RNA aptamer beads, flow cytometry quenching; hits give low values | 360 tested, under 10 active | fluorescence response vs DMSO, % at 10 µM | shares compounds with GRK2 inh;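 active = response vs DMSO under 50%, meaning signal dropped by over half, treated as fluorescence quencher; inconclusive = no clear call, values can overlap the other calls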;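 note: labelled aptamer on streptavidin beads without GRK2 as a quench counter-screen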
Each line names hits and unclear results; the compound was inactive in the other large screens (follow-up assays come after a bar, where shown). Compounds with a hit are over-represented: about 1.9% of the library has one in this group of screens.

CCN(CCCNC(=O)Cn1ncc2c([nH]c3ccc(C)cc32)c1=O)c1ccccc1	GRK2 inh 48 | GRK2 CP1 inactive | FAM quench CP1 inactive
CCOc1ccc(OCCCC(=O)N(C)CC(=O)Nc2ccccc2Br)cc1	GRK2 inh 46 | GRK2 CP1 inactive | FAM quench CP1 inactive
CN(C)c1ccc(CNC(=O)CCS(=O)(=O)c2ccc3c(c2)n(C)c(=O)c(=O)n3C)cc1	GRK2 inh 60.0 | GRK2 CP1 inactive | FAM quench CP1 inactive | GRK2 confirm 2 inactive | FAM quench SP inactive
CN1CCN(C(=S)SCC(=O)Nc2nc(-c3ccccc3)c(-c3ccccc3)o2)CC1	GRK2 inh 100 | GRK2 confirm 2 inactive | FAM quench SP inactive
COc1ccccc1Oc1cc(-n2nc(C)cc2C)ncn1	GRK2 inh 82.0 | GRK2 confirm 2 inactive | FAM quench SP inactive
Cc1cc(=O)n2nc(N3CCCC(C(=O)NCc4ccccc4C)C3)sc2n1 (stereo not drawn)	none | GRK2 CP1 inactive | FAM quench CP1 inactive
CC(=O)N1CCN(C(=O)c2cccc(S(=O)(=O)Nc3c(C)n(C)n(-c4ccccc4)c3=O)c2)CC1	none (no result: GRK2 inh)
Cc1ccccc1C(=O)Nc1cccc(NC(=O)c2ncn[nH]2)c1	GRK2 inh 99.0 | GRK2 CP1 inactive | FAM quench CP1 inactive
CC(=O)Nc1sc(N/N=C/c2ccccc2)nc1-c1ccc(C)cc1	none (no result: SR-BI HDL uptake, SR-BI DiI-HDL act)
Cc1cc(C)cc(C(=O)Nc2ccc(NC(=O)c3cccs3)cc2)c1	none
C=CCNC(=O)/C(=C/c1cccc([N+](=O)[O-])c1)NC(=O)c1ccccc1	GRK2 inh 46.0 | GRK2 CP1 inactive | FAM quench CP1 inactive
CC1CC(C)CN(S(=O)(=O)N2CCCC(C(=O)NCc3ccccc3Cl)C2)C1 (stereo not drawn)	none | GRK2 CP1 inactive | FAM quench CP1 inactive
COc1ccccc1NC(=O)Nc1cccc(NC(C)=O)c1	none (no result: SR-BI HDL uptake, SR-BI DiI-HDL act)
NS(=O)(=O)c1ccc2nc(NC(=O)c3ccc(Br)o3)sc2c1	GRK2 inh 54 | GRK2 CP1 inactive | FAM quench CP1 inactive
COc1cc(NC(=O)c2cccnc2)ccc1NC(=O)c1ccccc1Cl	none (no result: SR-BI HDL uptake, SR-BI DiI-HDL act)
NC(=O)c1ccc(NC(=O)COC(=O)c2cc3c(s2)CCC3)cc1	GRK2 inh 52.0 | GRK2 CP1 inactive | FAM quench CP1 inactive
CCCn1nnc(NC(=O)/C=C/c2ccc(C(C)C)cc2)n1	none
COc1ccc(Br)cc1/C=N/NC(=O)c1ccc2nc[nH]c2c1	none
Cc1ccc(-c2csc3ncn(CC#N)c(=O)c23)cc1C	GRK2 inh 86.0 | GRK2 CP1 inactive | FAM quench CP1 inactive
O=C(CCNC(=O)c1ccc(Br)cc1)Nc1ncccc1O	none
O=C(Cn1[nH]c(=O)c2ccccc2c1=O)NC1CCCCCC1	none
CCOc1ccc(N(CC(=O)NCc2ccccc2OC)S(C)(=O)=O)cc1	GRK2 inh 53 | GRK2 CP1 inactive | FAM quench CP1 inactive
Cc1ccc(NC2=CC(=O)C(=O)c3ccccc32)cc1	none
COC(=O)c1cc(-c2cccc([N+](=O)[O-])c2)c2c(=O)n(C)c(=O)n(C)c2n1	GRK2 inh 79.0 | GRK2 CP1 inactive | FAM quench CP1 inactive
CCCCC[C@@H]1C=C(C(=O)O)[C@H](c2ccc(C)cc2)N1S(=O)(=O)c1ccc(C)cc1	none
C=CC[C@@H](Cc1ccc(F)cc1)C(=O)OC[C@@H]1CCCN1C(=O)[C@@H](CC=C)CC(=O)N[C@H](CO)Cc1ccccc1	none
Cn1c(Oc2cccnc2CN2CCCC2)nc2cc(-c3cccc(C(F)(F)F)c3)sc2c1=O	none (no result: GRK2 inh, SR-BI HDL uptake, SR-BI DiI-HDL act)
O=C1C2C3C=CC([C@@H]2C(=O)N1Cc1cccnc1)C31CC1 (stereo partly drawn)	none
CC(=O)c1cccc(NS(=O)(=O)c2ccc3c(c2)N(C(C)=O)CCO3)c1	none
Cc1cc(/C=N/N2CCN(C)CC2)c(C)n1-c1ccccc1F	GRK2 inh 50.0 | GRK2 CP1 inactive | FAM quench CP1 inactive
Cc1ccc(Cn2c(SC3CCOC3=O)nc3ccccc3c2=O)cc1 (stereo not drawn)	GRK2 inh 43.0 | GRK2 confirm 2 inactive | FAM quench SP inactive
CS(=O)(=O)N(CC(=O)N1CCN(c2ccccc2F)CC1)C1CCCCC1	none
c1ccc2c(c1)Sc1cnccc1N2CC1CO1 (stereo not drawn)	none (no result: GRK2 inh, SR-BI HDL uptake, SR-BI DiI-HDL act)
Cc1nc(NC(=O)c2ccccc2)sc1-c1csc(Nc2ccc(Cl)cc2)n1	none (no result: SR-BI HDL uptake, Rin1-Abl PPI inh, SR-BI DiI-HDL act)
CCC(CO)Oc1cc(NC(=O)c2ccc([N+](=O)[O-])cc2)c2ncn(C(C)C)c2c1 (stereo not drawn)	none
COC(=O)c1c(-c2ccc(OC)cc2)sc2cc3c(cc12)OCO3	none
Fc1ccc(CSc2ccc(-c3ccc4c(c3)OCO4)nn2)cc1	GRK2 inh 49 | GRK2 confirm 2 inactive | FAM quench SP inactive
COc1cc(C(C)=O)ccc1OCC(=O)Nc1ccccc1N1CCCC1	GRK2 inh 87 | GRK2 confirm 2 inactive | FAM quench SP inactive
COc1ccc(C2=C(c3ccc(OC)c(OC)c3)CN3CCCCC3C2)cc1 (stereo not drawn)	none
CCOc1ccccc1NC(=O)C1CCCN1S(=O)(=O)c1ccc2c(c1)C(C)(C)C(=O)N2C (stereo not drawn)	none (no result: GRK2 inh, SR-BI HDL uptake, SR-BI DiI-HDL act)
Cc1ccccc1-c1nc(CS(=O)(=O)CC(=O)NCc2ccc3c(c2)OCO3)c(C)o1	GRK2 inh 83 | GRK2 CP1 inactive | FAM quench CP1 inactive | GRK2 confirm 2 inactive | FAM quench SP inactive
COc1ccc(C(=O)NCC(C)(C)SCc2c(C)cc(C)cc2C)cc1	GRK2 inh 50.0 | GRK2 CP1 inactive | FAM quench CP1 inactive
Cc1ccc(C(C(=O)NCc2ccccc2)N(Cc2cccs2)C(=O)c2ccc3c(c2)OCCO3)cc1 (stereo not drawn)	none
COc1ccc(S(=O)(=O)N2CCN(Cc3ccc(Cl)cc3)CC2)cc1	GRK2 inh 65 | GRK2 CP1 inactive | FAM quench CP1 inactive
Cn1c(=O)c2c(nc(SCC(=O)NCc3ccc4c(c3)OCO4)n2Cc2ccccc2)n(C)c1=O	GRK2 inh 53 | GRK2 CP1 inactive | FAM quench CP1 inactive
CCCNC(=O)C1(C)CCCN(C(=O)COc2ccc(Cl)cc2Cl)C1 (stereo not drawn)	none (no result: GRK2 inh, SR-BI HDL uptake, SR-BI DiI-HDL act)
COCCNC(=O)c1c[nH]c2ccc(S(=O)(=O)Nc3ccccc3F)cc2c1=O	GRK2 inh 70 | GRK2 CP1 inactive | FAM quench CP1 inactive
COc1ccc(N2CCN(C(=O)Cc3ccc(S(=O)(=O)N4CCOCC4)s3)CC2)cc1	none
